# Article PMC9016318 (Cancer Research and Treatment : Official Journal of Korean …, 2021)
# No end group written: not given here.
# B1: nABP284 (peptide)
# peptide: SRLKEIANSPTQFWRMVARNTLGNGAKQSLNIEHARL
# Legend:
# Cal27 cells = assay: CCK-8 cytotoxicity, Cal27 cells; format: cell-based, human; conditions: CCK-8, 64 μM, 24 hours
# Procedure, shortened: (§1)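 Cells were seeded in 96-well plates and cultured 24 h: Jurkat T at 4,000/well, Cal27 at 2,000/well. Test peptide was added at 1–64 μM for 24 h, then CCK-8 for 2 h, and absorbance was read at 450. Viability % = (sample − no-cell baseline with peptide)/(untreated control − no-cell blank) × 100. Data are mean±standard error of three separate experiments.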
# Jurkat T cells = assay: CCK-8 cytotoxicity, Jurkat T cells; format: cell-based, human; conditions: CCK-8, 64 μM, 24 hours
# Procedure, shortened: as §1
# ICIK cells = assay: CCK-8 cytotoxicity, ICIK cells; format: cell-based, human; conditions: CCK-8, 64 μM, 24 hours
# Procedure, shortened: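 ICIK cells were human blood PBMCs, Ficoll-separated, held overnight at 4°C on anti-CD3 (OKT3, 10 μg/mL) coated dishes, then grown 10 days in RPMI 1640/10% FBS with IFN-γ 2000 U/mL and IL-2 10 ng/mL. They were seeded at 4,000/well and cultured 24 h. Test peptide at 1–64 μM was added for 24 h, then CCK-8 for 2 h, and absorbance read at 450. Viability was blank/baseline-corrected against untreated wells.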
# [1] = biological target: human recombinant PD-1 protein (human, UniProt Q15116); assay: SPR
# Sequence of human recombinant PD-1 protein (Q15116 25-170): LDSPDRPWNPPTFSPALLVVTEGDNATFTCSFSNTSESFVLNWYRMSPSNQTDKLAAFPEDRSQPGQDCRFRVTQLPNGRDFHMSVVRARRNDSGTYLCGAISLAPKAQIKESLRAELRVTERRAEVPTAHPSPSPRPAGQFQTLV
Molecule,cytotoxicity to stimulated Cal27 cells (Cal27 cells),cytotoxicity to Jurkat T cells (Jurkat T cells),cytotoxicity to ICIK cells (ICIK cells),Kd [1] [µM]
SRLKEIANSPTQFWRMVARNTLGNGAKQSLNIEHARL [nABP284],not directly cytotoxic,not directly cytotoxic,not directly cytotoxic,
B1,,,,11.8
